Results gathered from unrelated publications.
pEC50, pIC50: −log10 of the molar value. Values after ≈ are worked out from the molar mass of the structure shown.

O=c1c2ccccc2nc(/C=C/c2ccc3c(c2)OCO3)n1-c1cccc(O)c1 — MIC (Enterococcus faecium; microbial growth, broth dilution; NCTC7171): > 128 µg/mL
COC(=O)c1cc(-c2cccc(NC(=O)Nc3ccccc3OC)c2)on1 — MIC (Mycobacteroides chelonae; microbial growth, broth dilution; ATCC35752; 48 h): > 64 µg/mL
O=c1cccc(C2CCCCC2)n1O — MIC80 (Candida albicans; microbial growth; ATCC90028): 1.9 µM (≈ 0.367 µg/mL)
COC(=O)c1cc(-c2cccc(NC(=O)Nc3ccc(C)c(Cl)c3)c2)on1 — MIC (Mycobacteroides chelonae; microbial growth, broth dilution; ATCC35752; 48 h): > 64 µg/mL
OC(Cn1cncn1)(Cn1cncn1)c1ccc(F)cc1F — MFC (Candida albicans; microbial killing): 40 µM (≈ 12.3 µg/mL)
Cc1cc(C2CCCCC2)n(O)c(=O)c1 — MIC80 (Candida albicans; microbial growth; ATCC90028): 1.9 µM (≈ 0.394 µg/mL)
Nc1ccc(/C=C/c2nc3ccccc3c(=O)n2-c2cccc(O)c2)cc1 — MIC (Enterococcus faecium; microbial growth, broth dilution; NCTC7171): > 128 µg/mL
COC(=O)c1cc(-c2cccc(NC(=S)Nc3cccc(Br)c3)c2)on1 — MIC (Mycobacteroides chelonae; microbial growth, broth dilution; ATCC35752; 48 h): > 64 µg/mL
CCC(=O)N1CCN(c2ccc(-n3c(=O)ccc4cnc5ccc(-c6cnc7ccccc7c6)cc5c43)cc2C(F)(F)F)CC1 — pIC50 (Plasmodium berghei; parasite growth, luciferase; human; liver stage): 6.39
COC(=O)c1cc(-c2cccc(NC(=S)Nc3ccc(F)cc3F)c2)on1 — MIC (Mycobacteroides chelonae; microbial growth, broth dilution; ATCC35752; 48 h): 16 µg/mL (≈ 41.1 µM)
N#Cc1ccc(/C=C/c2nc3ccccc3c(=O)n2-c2cc[nH]n2)cc1 — MIC (Enterococcus faecium; microbial growth, broth dilution; NCTC7171): > 128 µg/mL
O=c1c2ccccc2[se]n1-c1ccccc1 — pEC50 (Trypanosoma brucei; parasite growth; blood stage): 5.53
O=c1c2ccccc2nc(/C=C/c2ccc(F)cc2)n1-c1cccc([N+](=O)[O-])c1 — MIC (Enterococcus faecium; microbial growth, broth dilution; NCTC7171): > 128 µg/mL
CCCCCOc1ccc(-c2cc(-c3ccc(C(=O)N[C@H]4C[C@@H](O)[C@@H](O)NC(=O)[C@@H]5[C@@H](O)[C@@H](C)CN5C(=O)[C@H]([C@H](O)CC(N)=O)NC(=O)[C@H]([C@H](O)[C@@H](O)c5ccc(O)c(OS(=O)(=O)O)c5)NC(=O)[C@@H]5C[C@@H](O)CN5C(=O)[C@H]([C@@H](C)O)NC4=O)cc3)no2)cc1 — inhibition (Candida albicans; biofilm formation; 16 µg/mL): 47%
Nc1cccc(-n2c(/C=C/c3ccc(F)cc3)nc3ccccc3c2=O)c1 — MIC (Enterococcus faecium; microbial growth, broth dilution; NCTC7171): 128 µg/mL (≈ 358 µM)
O=C(N/N=C/c1ccc(O)c(O)c1)c1cc2ccccc2cc1O — pIC50 (Murine coronavirus; viral replication): 5.22
COC(=O)c1cc(-c2cccc(NC(=O)Nc3ccc(F)c(F)c3)c2)on1 — MIC (Mycobacteroides chelonae; microbial growth, broth dilution; ATCC35752; 48 h): > 64 µg/mL
COc1ccc(Cc2cc(C)cc(=O)n2O)cc1 — MIC80 (Candida albicans; microbial growth; ATCC90028): 2.3 µM (≈ 0.564 µg/mL)
CCOC(=O)c1cc(-c2cccc(NC(=O)Nc3ccc(Cl)c(Cl)c3)c2)on1 — MIC (Mycobacteroides chelonae; microbial growth, broth dilution; ATCC35752; 48 h): > 64 µg/mL
Cc1ccc(-c2nc3ccccc3c(=O)n2-c2cccc(O)c2)cc1 — MIC (Enterococcus faecium; microbial growth, broth dilution; NCTC7171): > 128 µg/mL
